The source of these data is ChEMBL document CHEMBL1687835, “Using bioluminescence to monitor treatment response in real time in mice with Mycobacterium ulcerans infection” (2011).

Each structure is given as a SMILES string. Active and inactive are the calls of the source.

Assay [1] has as its system Mycobacterium ulcerans. As to the kind of experiment: Antimicrobial activity against Mycobacterium ulcerans Mu1059 expressing luxAB from vibrio harveyi infected BALB/c mouse assessed as reduction in foodpad CFU count after 4 weeks. Type of assay: functional, organism-based. The gist of the method:
(§1)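 Preventive footpad model in female BALB/c mice: treatment started 2 weeks post-infection and was given 5 days/week for 4 weeks (RIF 10 mg/kg gavage; STR 150 mg/kg s.c.). Five mice/group were sacrificed weekly. Footpads were minced in 2 ml PBS, and serial dilutions were plated in duplicate on selective 7H11 at 32°C for 3–4 months. Detection limit was 2 CFU/footpad. Log CFU was compared with day 0 by t test or ANOVA/Dunnett.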

Assay [2] deals with Mycobacterium ulcerans. As to the kind of experiment: Antimicrobial activity against wild type Mycobacterium ulcerans ATCC 19423 infected BALB/c mouse assessed as delay to time to foodpad swelling. The class given is functional, organism-based.
The test system of assay [3] is Mycobacterium ulcerans. The experiment in a line: Antimicrobial activity against recombinant Mycobacterium ulcerans Mu1059 expressing luxAB from vibrio harveyi infected BALB/c mouse assessed as reduction in foodpad relative light unit after 1 week relative to basal level. The class given is functional, organism-based. Put shortly:
(§2)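 Same preventive schedule, with five mice/group sacrificed weekly. Each minced footpad homogenate (in 2 ml PBS) was read by taking a 200-µl sample, adding 20 µl of 1% decanal, and measuring light for 4 s immediately on a luminometer, in duplicate. Log-transformed RLU was compared with day 0 by unpaired t test or one-way ANOVA with Dunnett's posttest (alpha 0.05).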

Assay [4] has as its system Mycobacterium ulcerans. The experiment in a line: Antimicrobial activity against recombinant Mycobacterium ulcerans Mu1059 expressing luxAB from vibrio harveyi infected BALB/c mouse assessed as reduction in foodpad relative light unit after 2 weeks relative to basal level. The class given is functional, organism-based. Put shortly:
as §2

In assay [5] the test system is Mycobacterium ulcerans. The experiment in a line: Antimicrobial activity against recombinant Mycobacterium ulcerans Mu1059 expressing luxAB from vibrio harveyi infected BALB/c mouse assessed as reduction in foodpad CFU count after 1 week relative to basal level. The class given is functional, organism-based. The gist of the method: as §1
Assay [6] relates to Mycobacterium ulcerans. As to the kind of experiment: Antimicrobial activity against recombinant Mycobacterium ulcerans Mu1059 expressing luxAB from vibrio harveyi infected BALB/c mouse assessed as reduction in foodpad CFU count after 2 weeks relative to basal level. Type of assay: functional, organism-based. The gist of the method:
as §1

Assay [7] concerns Mycobacterium ulcerans. As to the kind of experiment: Antimicrobial activity against Mycobacterium ulcerans Mu1059 expressing luxAB from vibrio harveyi infected BALB/c mouse assessed as delay to time to foodpad swelling. Type of assay: functional. The gist of the method:
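Female BALB/c mice, 4 weeks old, were infected in the left hind footpad with 0.03 ml of bacterial suspension in PBS. From week 2 (lesion index 0), treatment ran for 4 weeks, 5 days/week, with drugs in water, 0.2 ml: RIF 10 mg/kg by gavage; STR or KAN 150 mg/kg subcutaneously. After treatment, 15 mice/group were scored weekly for 23 weeks; swelling was defined as lesion index 1.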

In assay [8] the test system is Mycobacterium ulcerans. The experiment in a line: Antimicrobial activity against wild type Mycobacterium ulcerans Mu1059 infected BALB/c mouse assessed as reduction in foodpad CFU count after 4 weeks.

In the case of `CN[C@@H]1[C@H](O[C@H]2[C@H](O[C@H]3[C@H](O)[C@@H](O)[C@H](N=C(N)N)[C@@H](O)[C@@H]3N=C(N)N)O[C@@H](C)[C@]2(O)C=O)O[C@@H](CO)[C@H](O)[C@H]1O`, the outcome in assay [1], in assay [3], in assay [4], in assay [5] and in assay [6] was Active. Further, the result in assay [2] was inactive.
Take `NC[C@H]1O[C@H](O[C@H]2[C@H](O)[C@@H](O[C@H]3O[C@H](CO)[C@@H](O)[C@H](N)[C@H]3O)[C@H](N)C[C@@H]2N)[C@H](O)[C@@H](O)[C@@H]1O` [KANAMYCIN]: the result in assay [1] and in assay [2] was inactive. Also, the Time in assay [7] was found to be 3 weeks. Also, in assay [8], the result was Active.
